Measurements: ChEMBL document CHEMBL1154089, “Novel N-(3-carboxyl-9-benzyl-beta-carboline-1-yl)ethylamino acids: synthesis, anti-tumor evaluation, intercalating determination, 3D QSAR analysis and docking investigation” (Eur J Med Chem, 2009)

Key:
Mus musculus [1] = assay: Toxicity in ICR mouse assessed as kidneys necropsy at > 500 mg/kg, ip after 7 days; format: organism-based, Kidney; set-up: dose 500 mg/kg, route intraperitoneal; details: in vivo, 168 h
Summary of the method: (§1)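 Mice fasted overnight with free access to water, then given a single i.p. injection of 150, 300 or 500 mg/kg in 0.2 ml of 0.9% saline. Groups of 12 (six male, six female). Animals were watched continuously for up to 7 days for abnormal behaviour (tremor, twitch, jumping, tetanus, supination) or death. They were sacrificed on day 7, and heart, liver and kidneys were checked macroscopically. LD50 was estimated graphically.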

Mus musculus [2] = assay: Toxicity in ICR mouse assessed as twitch at > 500 mg/kg, ip after 7 days; format: organism-based; set-up: dose 500 mg/kg, route intraperitoneal; details: in vivo, 168 h; summary of the method: as §1
[3] = Cytotoxicity against human MES-SA cells after 48 hrs by MTT assay; format: functional, cell-based
Summary of the method: (§2)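 Cells grown in DMEM or RPMI-1640 with 10% FBS plus penicillin/streptomycin. Seeded at 5 × 10^4 cells/ml and given 4 h at 37 °C in 5% CO2 before the medium was replaced with compound (0.1–400 µM, DMSO vehicle; vehicle control 1% DMSO). After 48 h, MTT added (final 0.5 mg/ml) for 4 h. Formazan dissolved in DMSO and read at 570 nm. IC50 is the concentration giving 50% growth inhibition.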

Mus musculus [4] = assay: Toxicity in mouse S180 cells xenografted in ICR mouse assessed as increase in body weight at 89 umol/kg, ip administered 24 hrs after tumor implantation once daily for 7 consecutive days measured after 24 hrs last post dose; format: organism-based, CCRF S-180; details: in vivo
Summary of the method: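 S180-bearing male ICR mice, n = 12 per group, given 89 µmol/kg i.p. daily in 0.2 ml 0.9% saline for 7 days, starting 24 h after s.c. implantation. Animals weighed daily. Result expressed as body-weight increase from the start of treatment, in g, mean ± SD.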

Mus musculus [5] = assay: Toxicity in ICR mouse assessed as liver necropsy at > 500 mg/kg, ip after 7 days; format: organism-based; set-up: dose 500 mg/kg, route intraperitoneal; details: in vivo, 168 h; summary of the method: as §1
CCRF S-180 [6] = assay: Antitumor activity against mouse S180 cells xenografted in ICR mouse assessed as decrease in tumor weight at 89 umol/kg, ip administered 24 hrs after tumor implantation once daily for 7 consecutive days measured after 24 hrs last post dose; format: functional
Summary of the method: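 Male ICR mice, 10–12 weeks old. Solid tumors from 1 × 10^7 viable S180 ascites cells in 0.2 ml 0.9% saline, injected s.c. at the right armpit. Random allocation at 24 h, 12 per group. Dosed i.p. daily in 0.2 ml 0.9% saline for 7 days. Saline-only negative control; cytarabine 89 µmol/kg positive control. Tumors excised and weighed 24 h after the last dose. ANOVA used for statistics.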

[7] = Cytotoxicity against human H1299 cells after 48 hrs by MTT assay; format: functional, cell-based; details: NCI-H1299, 48 h; summary of the method: as §2
Mus musculus [8] = assay: Toxicity in ICR mouse assessed as supination at > 500 mg/kg, ip after 7 days; format: organism-based; set-up: dose 500 mg/kg, route intraperitoneal; details: in vivo, 168 h; summary of the method: as §1
Mus musculus [9] = assay: Toxicity in ICR mouse assessed as tetanus at > 500 mg/kg, ip after 7 days; format: organism-based; set-up: dose 500 mg/kg, route intraperitoneal; details: in vivo, 168 h; summary of the method: as §1
Mus musculus [10] = assay: Toxicity in ICR mouse assessed as tremor at > 500 mg/kg, ip after 7 days; format: organism-based; set-up: dose 500 mg/kg, route intraperitoneal; details: in vivo, 168 h; summary of the method: as §1
HeLa = assay: Cytotoxicity against human HeLa cells after 48 hrs by MTT assay; format: functional, cell-based; summary of the method: as §2
Mus musculus [11] = assay: Toxicity in ICR mouse assessed as jumping at > 500 mg/kg, ip after 7 days; format: organism-based; set-up: dose 500 mg/kg, route intraperitoneal; details: in vivo, 168 h; summary of the method: as §1
CCRF S-180 [12] = assay: Antitumor activity against mouse S180 cells xenografted in ICR mouse assessed as inhibition of tumor growth at 89 umol/kg, ip administered 24 hrs after tumor implantation once daily for 7 consecutive days measured after 24 hrs last post dose; format: functional; details: CCRF S-180, ip
Summary of the method: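 S180 solid tumors in male ICR mice (10–12 weeks), 1 × 10^7 cells s.c. at the right armpit. Mice randomized at 24 h, n = 12 per group, and dosed i.p. daily in 0.2 ml 0.9% saline for 7 days. Tumors weighed 24 h after the final dose. Inhibition (%) = [(A − B)/A] × 100, where A is the mean tumor weight of saline controls and B is the mean of the treated group.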

Mus musculus [13] = assay: Toxicity in ICR mouse assessed as death at > 500 mg/kg, ip after 7 days; format: organism-based; set-up: dose 500 mg/kg, route intraperitoneal; details: in vivo, 168 h; summary of the method: as §1
Mus musculus [14] = assay: Toxicity in mouse S180 cells xenografted in ICR mouse assessed as spleen index at 89 umol/kg, ip administered 24 hrs after tumor implantation once daily for 7 consecutive days measured after 24 hrs last post dose; format: organism-based, CCRF S-180; details: in vivo
Summary of the method: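 S180-bearing male ICR mice (n = 12) received 89 µmol/kg i.p. daily in 0.2 ml saline for 7 days. Killed under ether 24 h after the last dose; spleens excised and weighed. Spleen index given as mean ± SD, […] body weight.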

HepG2 = assay: Cytotoxicity against human HepG2 cells after 48 hrs by MTT assay; format: functional, cell-based; details: HepG2, 48 h; summary of the method: as §2
Mus musculus [15] = assay: Toxicity in ICR mouse assessed as heart necropsy at > 500 mg/kg, ip after 7 days; format: organism-based; set-up: dose 500 mg/kg, route intraperitoneal; details: in vivo, 168 h; summary of the method: as §1
HL-60 = assay: Cytotoxicity against human HL60 cells after 48 hrs by MTT assay; format: functional, cell-based; details: HL-60, 48 h; summary of the method: as §2

Row | SMILES | Activity (Mus musculus [1]) | Activity (Mus musculus [2]) | IC50 [3] [µM] | Activity (Mus musculus [4]) [g] | Activity (Mus musculus [5]) | Activity (CCRF S-180 [6]) [g] | IC50 [7] [µM] | Activity (Mus musculus [8]) | Activity (Mus musculus [9]) | Activity (Mus musculus [10]) | IC50 (HeLa) [µM] | Activity (Mus musculus [11]) | inhibition in vivo at 89 µmol/kg (CCRF S-180 [12]) [%] | Activity (Mus musculus [13]) | Activity (Mus musculus [14]) [mg/g] | IC50 (HepG2) [µM] | Activity (Mus musculus [15]) | IC50 (HL-60) [µM]
1 | O=C(O)c1cc2c3ccccc3n(Cc3ccccc3)c2c(CCN[C@@H](Cc2ccccc2)C(=O)O)n1 | Non-toxic | Non-toxic | 11 | 9.74 | Non-toxic | 1.56 | 59.3 | Non-toxic | Non-toxic | Non-toxic | 51.7 | Non-toxic | 5.2 | Non-toxic | 14.4 | 114 | Non-toxic | 31.8
2 | O=C(O)c1cc2c3ccccc3n(Cc3ccccc3)c2c(CCN[C@@H](CO)C(=O)O)n1 | – | – | 136 | 11.46 | – | 1.07 | 83.8 | – | – | – | 210 | – | 35.3 | – | 10.5 | 174 | – | 23.5
3 | O=C(O)c1cc2c3ccccc3n(Cc3ccccc3)c2c(CCN[C@@H](Cc2c[nH]c3ccccc23)C(=O)O)n1 | – | – | 11.7 | 11.67 | – | 0.85 | 57.3 | – | – | – | 393 | – | 47.2 | – | 11.7 | 107 | – | 102
4 | Nc1ccn([C@@H]2O[C@H](CO)[C@@H](O)[C@@H]2O)c(=O)n1 [CYTARABINE] | – | – | – | – | – | 0.74 | – | – | – | – | – | – | 54.8 | – | – | – | – | –
5 | O=C(O)c1cc2c3ccccc3n(Cc3ccccc3)c2c(CCN[C@@H](Cc2c[nH]cn2)C(=O)O)n1 | – | – | 14.5 | 11.87 | – | 1.49 | 20 | – | – | – | 136 | – | 9.7 | – | 11.9 | 70.7 | – | 160
6 | CC[C@H](C)[C@H](NCCc1nc(C(=O)O)cc2c3ccccc3n(Cc3ccccc3)c12)C(=O)O | Non-toxic | Non-toxic | 181 | 13.56 | Non-toxic | 1.62 | 69 | Non-toxic | Non-toxic | Non-toxic | 200 | Non-toxic | 1.6 | Non-toxic | 13.6 | 254 | Non-toxic | 33.2
7 | CC(C)C[C@H](NCCc1nc(C(=O)O)cc2c3ccccc3n(Cc3ccccc3)c12)C(=O)O | – | – | 71.2 | 9.04 | – | 1.51 | 69.9 | – | – | – | 189 | – | 8.7 | – | 10.9 | 176 | – | 45.2
8 | C[C@@H](O)[C@H](NCCc1nc(C(=O)O)cc2c3ccccc3n(Cc3ccccc3)c12)C(=O)O | Non-toxic | Non-toxic | 218 | 11.37 | Non-toxic | 2.12 | 86.4 | Non-toxic | Non-toxic | Non-toxic | 221 | Non-toxic | -29.1 | Non-toxic | 11.4 | > 400 | Non-toxic | 50.4
9 | O=C(O)CNCCc1nc(C(=O)O)cc2c3ccccc3n(Cc3ccccc3)c12 | Non-toxic | Non-toxic | 178 | 11.34 | Non-toxic | 1.47 | 75.6 | Non-toxic | Non-toxic | Non-toxic | > 400 | Non-toxic | 11 | Non-toxic | 13.1 | > 400 | Non-toxic | > 400
10 | O=C(O)c1cc2c3ccccc3n(Cc3ccccc3)c2c(CCN2CCC[C@H]2C(=O)O)n1 | – | – | 55.2 | 12.07 | – | 1.53 | 75.5 | – | – | – | 161 | – | 7.2 | – | 12.1 | 107 | – | 28.4
11 | O=C(O)c1cc2c3ccccc3n(Cc3ccccc3)c2c(CCN2C(=O)CCC2C(=O)O)n1 (stereo unspecified) | – | – | 45.9 | 12.24 | – | 0.94 | 97.6 | – | – | – | > 400 | – | 43 | – | 12.2 | > 400 | – | 112
12 | CSCC[C@H](NCCc1nc(C(=O)O)cc2c3ccccc3n(Cc3ccccc3)c12)C(=O)O | – | – | 86.4 | 9.12 | – | 1.63 | 100 | – | – | – | 26.5 | – | 1.5 | – | 11.8 | 108 | – | 182
13 | CC(C)[C@@H](NCCc1nc(C(=O)O)cc2c3ccccc3n(Cc3ccccc3)c12)C(=O)O | – | – | 175 | 10.23 | – | 0.76 | 199 | – | – | – | 290 | – | 53.8 | – | 10.2 | > 400 | – | > 400
